# Test results published in PubChem BioAssay AID652260 (The Scripps Research Institute Molecular Screening Center, 2013).
# Screen size: about 3,500 compounds; about 1,000 (29%) were called active.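 Rule for the calls: active = activation above its plate's cutoff, the mean activation of tested wells plus 3 SD (cut at about 7.9% in these data); inactive = the rest.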 The list is a sample of the results.
# Experiment: BRM-dependent MMTV reporter reactivation – cell-based, luminescence, triplicate, confirmation (AID 652260)
# Conditions: MG213 cells, MMTV-luciferase with dexamethasone, overnight, at 9.1 µM, active compounds read high, DMSO wells 0%, reference activator 100%, MG213 cells expressing E1A, Rb sequestered
# Outline: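 System: MG213 cells (E1A-transduced) carrying MMTV-luciferase reporter; buffer or medium: 2.5% FBS medium with dexamethasone; probe or stimulus: 0.1 µM dexamethasone stimulus; compound: 9.1 µM single dose; timing: compound exposure 24 h at 37 °C after 1-day dexamethasone priming; signal: luciferase luminescence (OneGlo); control set: DMSO wells as low control, reference activator compound as high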
row,SMILES,activation
1,Cc1cc(=O)[nH]c(N/N=C/c2ccc3c(c2)OCCO3)n1,7.09% (inactive)
2,Cc1cc(C(=O)NNC(=S)Nc2ccccc2C)cs1,3.37% (inactive)
3,COc1cccc(C(=O)Nc2nc3ccc(S(C)(=O)=O)cc3s2)c1,2.8% (inactive)
4,CC(C)(C)c1ccc(NC(=O)NCc2ccco2)cc1,14.5% (active)
5,Cc1ccsc1-c1nc(CSCC(=O)NCCN2CCCC2)c(C)o1,-0.08% (inactive)
6,COc1cc(/C=N/NC(=O)c2ccccc2)ccc1OS(=O)(=O)c1ccccc1,3.32% (inactive)
7,Cc1cc2oc3ccc(NCCC4CCCN4C)cc3c(=O)c2cc1C (stereo not drawn),5.48% (inactive)
8,CCOC(=O)C(C)n1cnc2c(nnn2-c2cccc(OC)c2)c1=O (stereo not drawn),4.29% (inactive)
9,CCc1ccc[n+](-c2nc([O-])sc2C=O)c1,-1.34% (inactive)
10,Cc1nc(-c2nnc(SCC(=O)Nc3cc(C(F)(F)F)cc(C(F)(F)F)c3)n2C)cs1,-3.07% (inactive)
11,O=C1/C(=C\c2ccc([N+](=O)[O-])cc2)CS(=O)(=O)C/C1=C/c1ccc([N+](=O)[O-])cc1,-15.7% (inactive)
12,COc1ccc(C)cc1S(=O)(=O)N(CC(=O)Nc1cccc([N+](=O)[O-])c1)c1ccc(C)cc1,0.21% (inactive)
13,COc1ccc(NC(=O)c2sccc2SCC#N)cc1,0.37% (inactive)
14,O=C(Nc1cccc([N+](=O)[O-])c1)N1CCc2ccccc2C1,5.56% (inactive)
15,O=C(CSc1nc2ccccc2[nH]1)c1cccs1,2.82% (inactive)
16,Cc1ccc(Nc2nc(Cl)c(C=O)s2)cc1,-3.27% (inactive)
17,O=C(Nc1ccc2c(c1)CCC2)c1ccc(Br)s1,10.8% (active)
18,Cc1ccnc(Nc2nc3ccccc3s2)n1,10% (active)
19,COCC(C)n1c(SCc2ccc(C(=O)OC)o2)nc2ccccc2c1=O (stereo not drawn),0.09% (inactive)
20,CCOc1cc(NC(=S)NCCCOC)c(OCC)cc1NC(=O)c1ccco1,-1.02% (inactive)
21,C1=C(CCNc2ncnc3c2cnn3-c2ccccc2)CCCC1,3.15% (inactive)

row,SMILES,activation
1,Cc1ccsc1C(=O)N/N=C/c1ccc([N+](=O)[O-])cc1,6.1% (inactive)
2,Cc1noc(C)c1/C=N/Nc1ccc2ccccc2n1,4.24% (inactive)
3,CCNC(=S)N1CCN(c2ncccn2)CC1,-2.06% (inactive)
4,O=C(Cn1ncc(N2CCCC2)c(Br)c1=O)c1ccc(Cl)cc1,3.52% (inactive)
5,COc1ccc(CC2c3cc(OC)c(OC)cc3CC[N+]2(C)CCC(=O)OCCCCCOC(=O)CC[N+]2(C)CCc3cc(OC)c(OC)cc3C2Cc2ccc(OC)c(OC)c2)cc1OC (stereo not drawn),8.77% (active)
6,O=C(C1CCC1)N1CCN(S(=O)(=O)c2ccc([N+](=O)[O-])cc2)CC1,0.04% (inactive)
7,CCOc1cccc2c1OC1(CCCCC1)N1N=C(c3cccnc3)CC21 (stereo not drawn),2.8% (inactive)
8,COc1cccc(C(=O)Nc2cc3c(cc2Br)OCCCO3)c1,9.25% (active)
9,Fc1ccc(CNc2nc3ccccc3n3nnnc23)cc1,1.53% (inactive)
10,O=C(O)c1cccc(N=NN2CCCCCC2)c1,12.5% (active)
11,Cc1cccc(CSc2ccc(-c3cccs3)nn2)c1,7.87% (active)
12,Cn1c2ccc(F)cc2c2nnc(NN)nc21,-1.11% (inactive)
13,Cc1ccc(NC(=O)c2cc3ccccc3o2)cc1,10.6% (active)
14,COc1ccc(N=C(C)c2sc3ccccc3c2O)cc1,9.34% (active)
15,FC(F)(F)c1cccc(-c2nc3ccccc3n2C(c2ccccc2)c2nc3ccccc3[nH]2)c1 (stereo not drawn),3.9% (inactive)
16,COc1ccc(-c2cc3ncccc3cn2)cc1,8.92% (active)
17,O=C(N[C@H]1CC[C@H](CC(=O)N2CCCCC2)O[C@@H]1CO)c1cccc(F)c1,0.05% (inactive)
18,CCC1CCC/C1=N\NC(=O)c1ccc(Cl)cc1 (stereo not drawn),2.31% (inactive)
19,COc1ccc(/C=C/C(=O)Nc2ccc(C34CC5CC(CC(O)(C5)C3)C4)cc2)cc1OC,15.3% (active)
20,O=C(Nc1cccc([N+](=O)[O-])c1)c1ccc2c(c1)OCO2,3.25% (inactive)
21,COc1cccc(-c2nc3cc(C)ccc3o2)c1,7.4% (inactive)

row,SMILES,activation
1,CC(=O)Nc1ccc(Nc2c3ccccc3nc3ccccc23)cc1,43% (active)
2,O=C(Nc1ccc(F)cc1)c1cc2c(s1)CCCC2,9.06% (active)
3,Cc1cc(-n2cnc(-c3cn(C)nc3C)n2)no1,3.17% (inactive)
4,Cc1cc(O)c(NC(=O)c2ccc(C)c([N+](=O)[O-])c2)cc1C,5.6% (inactive)
5,Cc1cccc(-n2c(O)c(C=Nc3ccccc3N)c(=O)[nH]c2=O)c1,11.1% (active)
6,CCC(=O)Nc1ccc2nn(-c3ccc(F)cc3)nc2c1,11.7% (active)
7,COc1ccc(-c2csc(Cc3nc(O)cs3)n2)cc1,-15.4% (inactive)
8,O=C(NC1CCCC1)C(=O)c1c[nH]c2ccccc12,4.82% (inactive)
9,CC(=O)c1cccc(-c2cnc3c(NC=O)cc(-c4ccc(N5CCN(C)CC5)cc4)cn23)c1,16.5% (active)
10,CN(C)C(CNC(=O)c1ccc(OCc2cn3ccccc3n2)cc1)c1ccco1 (stereo not drawn),2.21% (inactive)
11,Cc1ccccc1C1=N/C(=C/c2cccnc2)C(=O)O1,0.02% (inactive)
12,CN(C)S(=O)(=O)c1ccc2oc(SCC(=O)Nc3ccccc3F)nc2c1,7.95% (active)
13,COc1ccc(OCCCC(=O)NCCc2ccccc2)cc1,1.28% (inactive)
14,CC1CCCCC1NC(=O)CN1CCC(O)(c2ccc3c(c2)OCO3)CC1 (stereo not drawn),-0.84% (inactive)
15,COc1c(O)cc2oc(-c3ccc(O)c(O)c3)cc(=O)c2c1O,12.6% (active)
16,C=C1C(=O)[C@]23C[C@H]1CCC2[C@@]1(C)C(C[C@@H]3O)[C@](C)(C(=O)O)CC[C@@H]1O (stereo partly drawn),28.4% (active)
17,COc1ccc(C(CNC(=O)c2ccc(S(=O)(=O)Nc3ccccc3F)cc2)N(C)C)cc1 (stereo not drawn),0.35% (inactive)
18,CC1CCCCN1C(=S)NCc1ccccc1 (stereo not drawn),0.99% (inactive)
19,COc1ccc(C(=O)NC2=NCCS2)c(OC)c1,10.5% (active)
20,Cc1ccc(C(=O)NNC(=O)c2cccs2)cc1,1.93% (inactive)
21,Cc1nnc(NC(=O)Cn2c(=O)sc3ccccc32)s1,-3.31% (inactive)
